According to ChEMBL document CHEMBL4118103, “Synthesis and Bioactivity Investigation of the Individual Components of Cyclic Lipopeptide Antibiotics” (J Med Chem, 2018):
Values after ≈ are worked out from the molar mass of the structure shown. Bridge positions count the residues as written; N and C are the ends. Square brackets hold non-standard residues; d marks the D form. Peptide text beside a SMILES is read from it. * marks the point of attachment. Nonanoyl = CCCCCCCCC(=O)*; X1 = CC[C@H](C)CCCCC(=O)*; dDab = NCC[C@@H](N)C(=O)O; Heptanoyl = CCCCCCC(=O)*; Octanoyl = CCCCCCCC(=O)*; Dab = NCC[C@H](N)C(=O)O; Nva = CCC[C@H](N)C(=O)O

Tests used:
Klebsiella pneumoniae [1] = assay: Antibacterial activity against NDM-1 producing Klebsiella pneumoniae ATCC BAA-2146 after 18 hrs by agar dilution method; assay type: functional
Outline: (§1)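 Serial two-fold agar dilution per CLSI; bacteria cultured in Mueller-Hinton broth, inoculum about 10^4 cfu/spot; final concentrations 0.03-128 µg/mL; plates incubated 35 °C for 18 h. MIC = lowest concentration preventing visible growth; representative of at least two independent experiments, a third run when the two disagreed.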

Pseudomonas aeruginosa = assay: Antibacterial activity against Pseudomonas aeruginosa ATCC 27853 after 18 hrs by agar dilution method; assay type: functional; outline: as §1
Acinetobacter baumannii = assay: Antibacterial activity against Acinetobacter baumannii ATCC 19606 after 18 hrs by agar dilution method; assay type: functional; outline: as §1
[2] = Cytotoxicity against African green monkey Vero cells after 72 hrs by MTT assay; assay type: cell-based; settings: chlorocebus sabaeus, Vero cells
Outline: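 Vero cells seeded at 2x10^3 cells/well, incubated 24 h at 37 °C, 5% CO2, then exposed to compound 72 h; MTT added for 2 h, medium removed, formazan dissolved in DMSO, absorbance read at 570 nm. Viability relative to untreated cells (100%); CC50 as mean ± SD of three independent experiments, each in triplicate.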

Escherichia coli [3] = assay: Antibacterial activity against extended-spectrum beta-lactamase producing Escherichia coli isolate 14-11 after 18 hrs by agar dilution method; assay type: functional; outline: as §1
Escherichia coli [4] = assay: Antibacterial activity against Escherichia coli ATCC 25922 after 18 hrs by agar dilution method; assay type: functional; outline: as §1
Klebsiella pneumoniae [5] = assay: Antibacterial activity against extended-spectrum beta-lactamase producing Klebsiella pneumoniae 700603 after 18 hrs by agar dilution method; assay type: functional; outline: as §1
[6] = ATCC 19606 = CIP 70.34 = JCM 6841, 18 h
[7] = Klebsiella pneumoniae, 700603, 18 h

Row | Molecule | MIC (Klebsiella pneumoniae [1]; ATCC BAA-2146, 18 h) [µg/mL] | MIC (Pseudomonas aeruginosa; ATCC 27853, 18 h) [µg/mL] | MIC (Acinetobacter baumannii; [6]) [µg/mL] | CC50 at 72 h [2] [µg/mL] | MIC (Escherichia coli [3]; isolate 14-11, 18 h) [µg/mL] | MIC (Escherichia coli [4]; ATCC 25922, 18 h) [µg/mL] | MIC (Klebsiella pneumoniae [5]; [7]) [µg/mL] | MIC (Klebsiella pneumoniae [1]) [µg/mL] | MIC (Pseudomonas aeruginosa) [µg/mL] | MIC (Acinetobacter baumannii; ATCC 19606 = CIP 70.34 = JCM 6841) [µg/mL] | MIC (Escherichia coli [3]) [µg/mL] | MIC (Escherichia coli [4]) [µg/mL] | MIC (Klebsiella pneumoniae [5]) [µg/mL]
1 | CC[C@H](C)CCCCC(=O)N[C@@H](CCN)C(=O)N[C@H](C(=O)N[C@H](CO)C(=O)N[C@H]1CCNC(=O)[C@H]([C@@H](C)O)NC(=O)[C@H](CCN)NC(=O)[C@H](CCN)NC(=O)[C@H]([C@@H](C)O)NC(=O)[C@@H](CC(C)C)NC(=O)[C@H](CCN)NC1=O)[C@@H](C)O (X1-[Dab]T[dS][Dab][Dab][dL]T[Dab][Dab]T; lactam 4-C) | 0.5 (≈ 0.437 µM) | 2 (≈ 1.75 µM) | 0.06 (≈ 0.0524 µM) | 189 (≈ 165 µM) | 0.25 (≈ 0.218 µM) | 0.12 (≈ 0.105 µM) | 1 (≈ 0.874 µM) |  |  |  |  |  | 
2 | CC[C@H](C)CCCCC(=O)N[C@@H](CCN)C(=O)N[C@H](C(=O)N[C@H](CO)C(=O)N[C@H]1CCNC(=O)[C@H]([C@@H](C)O)NC(=O)[C@H](CCN)NC(=O)[C@H](CCN)NC(=O)[C@H]([C@@H](C)O)NC(=O)[C@@H](Cc2ccccc2)NC(=O)[C@H](CCN)NC1=O)[C@@H](C)O | 0.5 (≈ 0.424 µM) | 4 (≈ 3.39 µM) | 0.12 (≈ 0.102 µM) | 160 (≈ 136 µM) | 0.5 (≈ 0.424 µM) | 0.25 (≈ 0.212 µM) | 1 (≈ 0.849 µM) |  |  |  |  |  | 
3 | COLISTIN |  |  |  |  |  |  |  | 1 | 2 | 0.5 | 0.5 | 1 | 1
4 | CCCCCCCC(=O)N[C@@H](CCN)C(=O)N[C@H](C(=O)N[C@@H](CCN)C(=O)N[C@H]1CCNC(=O)[C@H]([C@@H](C)O)NC(=O)[C@H](CCN)NC(=O)[C@H](CCN)NC(=O)[C@H](CC(C)C)NC(=O)[C@@H](CC(C)C)NC(=O)[C@H](CCN)NC1=O)[C@@H](C)O (Octanoyl-[Dab]T[Dab][Dab][Dab][dL]L[Dab][Dab]T; lactam 4-C) | 0.5 (≈ 0.433 µM) | 1 (≈ 0.865 µM) | 0.5 (≈ 0.433 µM) | 150 (≈ 130 µM) | 0.5 (≈ 0.433 µM) | 0.5 (≈ 0.433 µM) | 1 (≈ 0.865 µM) |  |  |  |  |  | 
5 | CC[C@H](C)CCCCC(=O)N[C@@H](CCN)C(=O)N[C@H](C(=O)N[C@H](CCN)C(=O)N[C@H]1CCNC(=O)[C@H]([C@@H](C)O)NC(=O)[C@H](CCN)NC(=O)[C@H](CCN)NC(=O)[C@H]([C@@H](C)O)NC(=O)[C@@H](CC(C)C)NC(=O)[C@H](CCN)NC1=O)[C@@H](C)O (X1-[Dab]T[dDab][Dab][Dab][dL]T[Dab][Dab]T; lactam 4-C) | 1 (≈ 0.864 µM) | 1 (≈ 0.864 µM) | 1 (≈ 0.864 µM) | 145 (≈ 125 µM) | 1 (≈ 0.864 µM) | 0.5 (≈ 0.432 µM) | 1 (≈ 0.864 µM) |  |  |  |  |  | 
6 | CCCCCCC(=O)N[C@@H](CCN)C(=O)N[C@H](C(=O)N[C@@H](CCN)C(=O)N[C@H]1CCNC(=O)[C@H]([C@@H](C)O)NC(=O)[C@H](CCN)NC(=O)[C@H](CCN)NC(=O)[C@H](CC(C)C)NC(=O)[C@@H](Cc2ccccc2)NC(=O)[C@H](CCN)NC1=O)[C@@H](C)O [POLYMYXIN B4] (Heptanoyl-[Dab]T[Dab][Dab][Dab][dF]L[Dab][Dab]T; lactam 4-C) | 0.5 (≈ 0.425 µM) | 1 (≈ 0.851 µM) | 0.5 (≈ 0.425 µM) | 160 (≈ 136 µM) | 0.5 (≈ 0.425 µM) | 0.5 (≈ 0.425 µM) | 1 (≈ 0.851 µM) |  |  |  |  |  | 
7 | CCCCCCCCC(=O)N[C@@H](CCN)C(=O)N[C@H](C(=O)N[C@@H](CCN)C(=O)N[C@H]1CCNC(=O)[C@H]([C@@H](C)O)NC(=O)[C@H](CCN)NC(=O)[C@H](CCN)NC(=O)[C@H](CC(C)C)NC(=O)[C@@H](Cc2ccccc2)NC(=O)[C@H](CCN)NC1=O)[C@@H](C)O [POLYMYXIN B5] (Nonanoyl-[Dab]T[Dab][Dab][Dab][dF]L[Dab][Dab]T; lactam 4-C) | 4 (≈ 3.32 µM) | 4 (≈ 3.32 µM) | 2 (≈ 1.66 µM) | 33 (≈ 27.4 µM) | 2 (≈ 1.66 µM) | 2 (≈ 1.66 µM) | 2 (≈ 1.66 µM) |  |  |  |  |  | 
8 | CCCCCCC(=O)N[C@@H](CCN)C(=O)N[C@H](C(=O)N[C@@H](CCN)C(=O)N[C@H]1CCNC(=O)[C@H]([C@@H](C)O)NC(=O)[C@H](CCN)NC(=O)[C@H](CCN)NC(=O)[C@H](CC(C)C)NC(=O)[C@@H](CC(C)C)NC(=O)[C@H](CCN)NC1=O)[C@@H](C)O (Heptanoyl-[Dab]T[Dab][Dab][Dab][dL]L[Dab][Dab]T; lactam 4-C) | 0.5 (≈ 0.438 µM) | 1 (≈ 0.876 µM) | 2 (≈ 1.75 µM) | 216 (≈ 189 µM) | 0.5 (≈ 0.438 µM) | 1 (≈ 0.876 µM) | 0.5 (≈ 0.438 µM) |  |  |  |  |  | 
9 | CCCCCCCC(=O)N[C@@H](CCN)C(=O)N[C@H](C(=O)N[C@@H](CCN)C(=O)N[C@H]1CCNC(=O)[C@H]([C@@H](C)O)NC(=O)[C@H](CCN)NC(=O)[C@H](CCN)NC(=O)[C@H](CC(C)C)NC(=O)[C@@H](Cc2ccccc2)NC(=O)[C@H](CCN)NC1=O)[C@@H](C)O (Octanoyl-[Dab]T[Dab][Dab][Dab][dF]L[Dab][Dab]T; lactam 4-C) | 1 (≈ 0.841 µM) | 1 (≈ 0.841 µM) | 0.5 (≈ 0.42 µM) | 86 (≈ 72.3 µM) | 1 (≈ 0.841 µM) | 0.5 (≈ 0.42 µM) | 1 (≈ 0.841 µM) |  |  |  |  |  | 
10 | CC[C@H](C)CCCCC(=O)N[C@@H](CCN)C(=O)N[C@H](C(=O)N[C@@H](CCN)C(=O)N[C@H]1CCNC(=O)[C@H]([C@@H](C)O)NC(=O)[C@H](CCN)NC(=O)[C@H](CCN)NC(=O)[C@H](CC(C)C)NC(=O)[C@@H](Cc2ccccc2)NC(=O)[C@H](CCN)NC1=O)[C@@H](C)O (X1-[Dab]T[Dab][Dab][Dab][dF]L[Dab][Dab]T; lactam 4-C) | 0.25 (≈ 0.208 µM) | 2 (≈ 1.66 µM) | 0.25 (≈ 0.208 µM) | 71 (≈ 59 µM) | 0.5 (≈ 0.415 µM) | 1 (≈ 0.831 µM) | 2 (≈ 1.66 µM) |  |  |  |  |  | 
11 | CC[C@H](C)CCCCC(=O)N[C@@H](CCN)C(=O)N[C@H](C(=O)N[C@@H](CCN)C(=O)N[C@H]1CCNC(=O)[C@H]([C@@H](C)O)NC(=O)[C@H](CCN)NC(=O)[C@H](CCN)NC(=O)[C@H]([C@@H](C)CC)NC(=O)[C@@H](CC(C)C)NC(=O)[C@H](CCN)NC1=O)[C@@H](C)O | 1 (≈ 0.855 µM) | 2 (≈ 1.71 µM) | 1 (≈ 0.855 µM) | 176 (≈ 150 µM) | 0.5 (≈ 0.428 µM) | 1 (≈ 0.855 µM) | 1 (≈ 0.855 µM) |  |  |  |  |  | 
12 | CCC[C@@H]1NC(=O)[C@@H](CC(C)C)NC(=O)[C@H](CCN)NC(=O)[C@@H](NC(=O)[C@H](CCN)NC(=O)[C@@H](NC(=O)[C@H](CCN)NC(=O)CCCC[C@@H](C)CC)[C@@H](C)O)CCNC(=O)[C@H]([C@@H](C)O)NC(=O)[C@H](CCN)NC(=O)[C@H](CCN)NC1=O (X1-[Dab]T[Dab][Dab][Dab][dL][Nva][Dab][Dab]T; lactam 4-C) | 1 (≈ 0.865 µM) | 1 (≈ 0.865 µM) | 1 (≈ 0.865 µM) | 109 (≈ 94.3 µM) | 1 (≈ 0.865 µM) | 1 (≈ 0.865 µM) | 2 (≈ 1.73 µM) |  |  |  |  |  | 
